From ChEMBL document CHEMBL1146338, “Synthesis and antioxidant activity evaluation of new 7-aryl or 7-heteroarylamino-2,3-dimethylbenzo[b]thiophenes obtained by Buchwald-Hartwig C-N cross-coupling” (Bioorg Med Chem, 2007)
Values after ≈ are worked out from the molar mass of the structure shown.

Assays:
[1] = tested on: Radical scavenging activity; assay: Antioxidant activity assessed as DPPH radical scavenging activity; format: functional
Procedure, shortened: (§1)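 Compound in methanol (0.3 mL, various concentrations) mixed with methanolic DPPH ([…] stock, 2.7 mL), shaken and held 60 min in the dark. Absorbance read at 517 nm. %RSA = [(ADPPH − AS)/ADPPH] × 100. Means of three independent samples. EC50 (50% scavenging) taken from the plot of %RSA against concentration; BHA and BHT as standards.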

[2] = tested on: Radical scavenging activity; assay: Antioxidant activity assessed as DPPH radical scavenging activity at 0.125 g/L; format: functional; procedure, shortened: as §1
[3] = tested on: Erythrocyte; assay: Inhibition of AAPH-induced ram erythrocyte hemolysis at 0.0625 g/L; format: functional; settings: Ovis aries
Procedure, shortened: (§2)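 Erythrocytes from a male ram (churra galega transmontana) washed three times in 10 mM PBS pH 7.4. A 20% suspension combined with 200 mM AAPH in PBS and methanolic compound at different concentrations, shaken gently 3 h at 37 C. Diluted with PBS, centrifuged, supernatant A540 read. % inhibition set against the AAPH control without compound. Triplicate means; EC50 from the plot; L-ascorbic acid as standard.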

[4] = Antioxidant activity assessed as inhibition of lipid peroxidation at 0.0625 g/L after 2 hrs by beta carotene bleaching method; format: functional
Procedure, shortened: (§3)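 β-Carotene linoleate emulsion (β-carotene dissolved in chloroform) incubated with compound at 50 C in a water bath. A470 read at time zero, then every 20 min until the control lost colour; a blank without β-carotene was subtracted. Activity = (β-carotene after 2 h / initial β-carotene) × 100. Triplicate means; EC50 taken from the activity % versus concentration plot.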

[5] = tested on: Radical scavenging activity; assay: Antioxidant activity assessed as DPPH radical scavenging activity at 0.0156 g/L; format: functional; procedure, shortened: as §1
[6] = Antioxidant activity assessed as inhibition of lipid peroxidation at 0.0312 g/L after 2 hrs by beta carotene bleaching method; format: functional; procedure, shortened: as §3
[7] = Antioxidant activity assessed as inhibition of lipid peroxidation at 0.125 g/L after 2 hrs by beta carotene bleaching method; format: functional; procedure, shortened: as §3
[8] = tested on: Erythrocyte; assay: Inhibition of AAPH-induced ram erythrocyte hemolysis at 0.0312 g/L; format: functional; settings: Ovis aries; procedure, shortened: as §2
[9] = tested on: Radical scavenging activity; assay: Antioxidant activity assessed as DPPH radical scavenging activity at 0.0625 g/L; format: functional; procedure, shortened: as §1
[10] = Antioxidant activity assessed as reduction of ferric cyanide complex by reducing power assay; format: functional
Procedure, shortened: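 Oyaizu method: methanolic compound at various concentrations mixed with sodium phosphate buffer (200 mmol/L, pH 6.6) and 1% potassium ferricyanide, held 20 min at 50 C. 10% TCA added, then centrifuged. Supernatant diluted with water, 0.1% FeCl3 added, A700 read. Triplicate means; EC50 = concentration giving absorbance 0.5, from the A700 versus concentration plot. Standards: BHA, BHT, ascorbic acid.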

[11] = tested on: Erythrocyte; assay: Inhibition of AAPH-induced ram erythrocyte hemolysis at 0.125 g/L; format: functional; settings: Ovis aries; procedure, shortened: as §2
[12] = tested on: Erythrocyte; assay: Inhibition of AAPH-induced ram erythrocyte hemolysis; format: functional, cell-based; settings: Ovis aries; procedure, shortened: as §2
[13] = tested on: Radical scavenging activity; assay: Antioxidant activity assessed as DPPH radical scavenging activity at 0.250 g/L; format: functional; procedure, shortened: as §1
[14] = Antioxidant activity assessed as inhibition of lipid peroxidation at 0.0156 g/L after 2 hrs by beta carotene bleaching method; format: functional; procedure, shortened: as §3
[15] = Antioxidant activity assessed as inhibition of lipid peroxidation after 2 hrs by beta carotene bleaching method; format: functional; procedure, shortened: as §3
[16] = Antioxidant activity assessed as inhibition of lipid peroxidation at 0.250 g/L after 2 hrs by beta carotene bleaching method; format: functional; procedure, shortened: as §3
[17] = tested on: Erythrocyte; assay: Inhibition of AAPH-induced ram erythrocyte hemolysis at 0.0156 g/L; format: functional; settings: Ovis aries; procedure, shortened: as §2
[18] = tested on: Radical scavenging activity; assay: Antioxidant activity assessed as DPPH radical scavenging activity at 0.0312 g/L; format: functional; procedure, shortened: as §1
[19] = tested on: Erythrocyte; assay: Inhibition of AAPH-induced ram erythrocyte hemolysis at 0.250 g/L; format: functional; settings: Ovis aries; procedure, shortened: as §2
[20] = Antioxidant activity assessed as inhibition of lipid peroxidation at 2 g/L after 2 hrs by beta carotene bleaching method; format: functional; procedure, shortened: as §3
[21] = tested on: Erythrocyte; assay: Inhibition of AAPH-induced ram erythrocyte hemolysis at 1 g/L; format: functional; settings: Ovis aries; procedure, shortened: as §2

| SMILES | EC50 [1] [µg/mL] | Activity [2] [%] | inhibition at 62.5 µg/mL [3] [%] | inhibition [4] [%] | Activity [5] [%] | inhibition [6] [%] | inhibition [7] [%] | inhibition at 31.2 µg/mL [8] [%] | Activity [9] [%] | EC50 [10] [µg/mL] | inhibition at 125 µg/mL [11] [%] | EC50 [12] [µg/mL] | Activity [13] [%] | inhibition [14] [%] | EC50 [15] [µg/mL] | inhibition [16] [%] | inhibition at 15.6 µg/mL [17] [%] | Activity [18] [%] | inhibition at 250 µg/mL [19] [%] | other results |
| --- | --- | --- | --- | --- | --- | --- | --- | --- | --- | --- | --- | --- | --- | --- | --- | --- | --- | --- | --- | --- |
| COc1ccc(Nc2cccc3c(C)c(C)sc23)cc1OC | 17.3 (≈ 55.2 µM) | 92.1 | 61.2 | 100 | 47.3 | 91.4 | 100 | 58.3 | 86.9 | 22.7 (≈ 72.4 µM) | 62.1 | 18.9 (≈ 60.3 µM) | 94.7 | 89.3 | 8.73 (≈ 27.9 µM) | 100 | 47.8 | 72.4 | 62.9 | – |
| CC(C)(C)c1cc(O)ccc1O | – | – | – | – | – | – | – | – | – | – | – | – | – | – | – | – | – | – | – | inhibition [20]: 82.2% |
| Cc1sc2c(Nc3cccnc3)cccc2c1C | > 250 | 9 | 66.9 | 70.9 | 2.5 | 65.4 | 76.1 | 56.8 | 5.5 | > 250 | 69.3 | 24.1 (≈ 94.7 µM) | 15.5 | 48.1 | 17.3 (≈ 68 µM) | 86.2 | 41.8 | 2.8 | 74.1 | – |
| Cc1sc2c(Nc3ccc(C#N)cc3)cccc2c1C | > 250 | 0.5 | 62.1 | 69 | 0 | 67.3 | 71 | 59.4 | 0 | > 250 | 62.6 | 18 (≈ 64.7 µM) | 3.1 | 49.6 | 16 (≈ 57.5 µM) | 79.6 | 48.3 | 0 | 66.4 | – |
| COc1ccc(Nc2cccc3c(C)c(C)sc23)cc1 | 14 (≈ 49.4 µM) | 91.1 | 65.1 | 99.7 | 55.8 | 96.8 | 100 | 61.2 | 88.4 | 21.6 (≈ 76.2 µM) | 65.9 | 21.4 (≈ 75.5 µM) | 93.3 | 92.3 | 8.45 (≈ 29.8 µM) | 100 | 43.4 | 85.8 | 66.7 | – |
| COc1cccc(Nc2cccc3c(C)c(C)sc23)c1 | > 250 | 22.2 | 58 | 68.9 | 7.9 | 62.9 | 82.6 | 44.3 | 13.5 | 98.7 (≈ 348 µM) | 63.1 | 44.2 (≈ 156 µM) | 28.4 | 56.8 | 13.7 (≈ 48.3 µM) | 84.8 | 40.3 | 13.4 | 66.7 | – |
| O=C1O[C@H]([C@@H](O)CO)C(O)=C1O [ASCORBIC ACID] | – | – | – | – | – | – | – | – | – | – | – | – | – | – | – | – | – | – | – | inhibition at 1000 µg/mL [21]: 94.6% |
| Cc1sc2c(Nc3ccccn3)cccc2c1C | > 250 | 8.8 | 53 | 45.8 | 0.4 | 42.9 | 45.9 | 44.5 | 4.9 | > 250 | 64.6 | 51.4 (≈ 202 µM) | 9 | 40.7 | > 250 | 47.2 | 38.4 | 2.6 | 69.5 | – |
